The source made the active and inactive calls. The rule behind the calls is not given here.

Data set [1] has as its target T1, Heme oxygenase 1 (Homo sapiens) (UniProt P09601).
T1 sequence (whole entry): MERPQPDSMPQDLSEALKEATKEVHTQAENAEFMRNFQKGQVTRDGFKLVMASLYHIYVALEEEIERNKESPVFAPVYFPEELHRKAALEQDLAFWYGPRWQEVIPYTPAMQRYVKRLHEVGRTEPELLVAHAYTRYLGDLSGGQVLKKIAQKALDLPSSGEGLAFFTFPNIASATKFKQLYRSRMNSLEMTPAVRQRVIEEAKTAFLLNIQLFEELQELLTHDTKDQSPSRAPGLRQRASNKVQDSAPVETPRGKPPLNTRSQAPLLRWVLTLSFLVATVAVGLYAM
In words: Induction of HO-1-mediated OAS3 mRNA expression in human Ava5 cells after 3 days by RT-qPCR method. In kind it is cell-based. The procedure, abridged:
(§1)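 Ava5 cells were treated for 3 days at the indicated concentrations. Target mRNAs were measured by RT-qPCR with specific primers and normalized to endogenous gapdh. Results are relative to DMSO-treated cells.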

The nature of data set [2]: Cytotoxicity against human Ava5 cells assessed as cell viability at 200 uM after 72 hrs by XTT assay relative to control. It is filed as cell-based. Conditions: read-out: Activity. The procedure, abridged: (§2)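 XTT viability assay run alongside the antiviral assays. Ava5 cells were plated at 5×10^3 per well and exposed to 20 or 200 μM for 72 h at 37 °C in humidified 5% CO₂. Viability is expressed as % of untreated cells.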
(In general: Tetrazolium assays rely on reduction of a dye to a coloured formazan, in cell work by metabolically active cells.)

The target of data set [3] is T1, Heme oxygenase 1 (Homo sapiens). The experiment in a line: Induction of HO-1-mediated PKR mRNA expression in human Ava5 cells after 3 days by RT-qPCR method. In kind it is cell-based. The procedure, abridged: as §1
Background: Real-time PCR tracks product formation cycle by cycle.

Data set [4] has the same target. The experiment in a line: Induction of HO-1-mediated IFN-alpha-17 mRNA expression in human Ava5 cells after 3 days by RT-qPCR method. In kind it is cell-based. The procedure, abridged:
as §1

Data set [5] deals with T2, Transcription regulator protein BACH1 (Homo sapiens) (UniProt O14867).
T2 sequence (whole entry): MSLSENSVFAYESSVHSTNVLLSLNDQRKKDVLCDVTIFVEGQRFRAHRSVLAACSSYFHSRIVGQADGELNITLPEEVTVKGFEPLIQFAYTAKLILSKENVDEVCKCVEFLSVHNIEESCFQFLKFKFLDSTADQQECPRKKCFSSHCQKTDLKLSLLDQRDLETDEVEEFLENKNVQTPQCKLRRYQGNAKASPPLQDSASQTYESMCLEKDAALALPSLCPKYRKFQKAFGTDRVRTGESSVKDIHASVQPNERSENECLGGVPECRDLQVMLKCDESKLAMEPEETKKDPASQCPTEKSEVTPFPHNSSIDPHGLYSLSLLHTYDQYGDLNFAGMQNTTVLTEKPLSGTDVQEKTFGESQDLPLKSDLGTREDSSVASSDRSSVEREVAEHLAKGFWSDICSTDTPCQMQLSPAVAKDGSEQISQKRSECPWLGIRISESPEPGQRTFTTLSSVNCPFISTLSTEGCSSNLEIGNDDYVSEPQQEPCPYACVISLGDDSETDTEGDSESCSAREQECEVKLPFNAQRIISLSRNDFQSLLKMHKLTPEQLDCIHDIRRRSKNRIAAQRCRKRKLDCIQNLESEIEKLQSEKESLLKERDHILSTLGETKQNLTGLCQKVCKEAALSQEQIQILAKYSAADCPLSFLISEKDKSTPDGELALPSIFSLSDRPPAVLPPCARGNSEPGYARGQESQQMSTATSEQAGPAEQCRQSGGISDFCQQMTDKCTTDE
In words: Reduction of bach-1 translocation into nucleus of human Ava5 cells after 3 days by Western blot method. On the technique in general: In western blotting, separated proteins are transferred to a membrane and probed.

The species entered for data set [6] is Homo sapiens. The experiment in a line: Upregulation of HO-1 protein expression in human Ava5 cells after 3 days by Western blot method. It is filed as functional, cell-based. The procedure, abridged: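 Ava5 cells were treated for 3 days at the indicated concentrations. Lysates (10 µg protein, 10% SDS-PAGE, PVDF) were probed with anti-HO-1 and anti-GAPDH.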

Data set [7] concerns Hepatitis C virus. In words: Antiviral activity against HCV infected in human Ava5 cells assessed as inhibition of viral RNA replication at 20 uM after 3 days by RT-qPCR method relative to control. It is filed as functional, Hepacivirus hominis. Particulars: Ava5, 72 h. The procedure, abridged: (§3)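 Ava5 replicon cells were exposed to 5 or 20 μM for 3 days, starting from 10 mM DMSO stocks diluted in medium. HCV RNA was quantified by RT-qPCR against gapdh and expressed as % inhibition relative to untreated control. Ribavirin was the reference drug. Mean ± SD of three independent experiments.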

For data set [8], the species on record is Homo sapiens. The experiment in a line: Effect on Keap-1 protein expression in human Ava5 cells at 0.5 to 1 uM after 3 days by Western blot method. It is filed as functional, cell-based. The procedure, abridged:
(§4)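 Ava5 cells were treated for 3 days at the indicated concentrations. Whole-cell lysates were immunoblotted with anti-Nrf2, anti-Keap-1, anti-bach1 and anti-GAPDH.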

Data set [9] deals with T1, Heme oxygenase 1 (Homo sapiens). The experiment in a line: Induction of HO-1-mediated ISRE promoter activity in human Ava5 cells transfected with pISRE-Luc after 3 days. In kind it is cell-based. The procedure, abridged: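 Ava5 cells carrying pISRE-Luc (ISRE-driven firefly luciferase) were treated for 3 days at increasing concentrations. Luciferase activity was read in cell lysates, normalized to co-transfected pCMV-SEAP.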

Data set [10] relates to Hepatitis C virus. The experiment in a line: Antiviral activity against HCV infected in human Ava5 cells assessed as inhibition of viral RNA replication at 5 uM after 3 days by RT-qPCR method relative to control. Conditions: Ava5, 72 h. It is filed as functional, Hepacivirus hominis. The procedure, abridged: as §3
Data set [11] is filed under the species Homo sapiens. In words: Effect on Nrf2 protein expression in human Ava5 cells at 0.5 to 1 uM after 3 days by Western blot method. In kind it is functional, cell-based. The procedure, abridged: as §4
The nature of data set [12]: Cytotoxicity against human Ava5 cells assessed as cell viability at 20 uM after 72 hrs by XTT assay relative to control. In kind it is cell-based. Conditions: read-out: Activity. The procedure, abridged: as §2
For data set [13], the target named is T1, Heme oxygenase 1 (Homo sapiens). The experiment in a line: Induction of HO-1-mediated reduction on HCV NS3/4A protease activity in human Huh-7 cells transfected with pEG(DE4AB)SEAP/pNS3/4A after 3 days. It is filed as cell-based. The procedure, abridged:
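Huh-7 cells were co-transfected with the pEG(DE4AB)SEAP reporter and the NS3/4A expression plasmid pNS3/4A, then treated for 3 days. Secreted SEAP activity reports protease activity and is expressed as fold of untreated control (set to 1). Mean ± SD, n=3.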

The species named for data set [14] is Homo sapiens. In words: Downregulation of bach-1 protein expression in human Ava5 cells after 3 days by Western blot method. In kind it is functional, cell-based. The procedure, abridged:
as §4

The target in data set [15] is T1, Heme oxygenase 1 (Homo sapiens). In words: Induction of HO-1-mediated IFN-alpha-2 mRNA expression in human Ava5 cells after 3 days by RT-qPCR method. In kind it is cell-based. The procedure, abridged:
as §1

For data set [16] the target is unchanged. In words: Induction of HO-1-mediated OAS1 mRNA expression in human Ava5 cells after 3 days by RT-qPCR method. In kind it is cell-based. The procedure, abridged: as §1
Data set [17] can be described thus: Induction of HO1 (unknown origin) promoter activity expressed in human Ava5 cells transfected with pHO-1-Luc after 3 days. In kind it is cell-based. The procedure, abridged:
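Ava5 cells were transfected with 0.5 µg pHO-1-Luc, with pCMV-SEAP (0.1 µg) co-transfected for normalization. Cells were then treated at various concentrations for 3 days, and luciferase was read in lysates. Mean ± SD of three independent experiments.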

Data set [18] concerns Hepatitis C virus. The experiment in a line: Antiviral activity against HCV JFH-1 infected in human Huh7.5 cells assessed as inhibition of viral RNA replication after 3 days by RT-qPCR method. Conditions: Hepacivirus hominis. In kind it is functional, organism-based.
Data set [19] concerns the target T1, Heme oxygenase 1 (Homo sapiens). In words: Induction of HO-1-mediated IFN-alpha-5 mRNA expression in human Ava5 cells after 3 days by RT-qPCR method. In kind it is cell-based. The procedure, abridged:
as §1

`COc1ccc(Nc2cc3oc(-c4ccco4)nc3c3ccccc23)cc1`: the Activity result (in data set [1]; in data set [3]; in data set [4]; in data set [5]; in the data set listed under Homo sapiens [6]; in data set [9]) was “Dose-dependent effect” throughout. The Activity entry (in [13]; in the data set listed under Homo sapiens [14]; in data set [15]; in [16]; in data set [17]; in [19]) was “Dose-dependent effect” each time. Besides, the viability at 72 h, 200 µM in [2] worked out at 32.3%. Moreover, the inhibition (commonly the share of the control response that was lost under treatment) at 20 µM in the data set with Hepatitis C virus [7] was 94.6%. Also, the outcome in the data set filed under Homo sapiens [8] and in the data set filed under Homo sapiens [11] was inactive. The inhibition at 5 µM with Hepatitis C virus [10] is 92.1%. The viability at 72 h, 20 µM in data set [12] came out at 89.5%. Also, the inhibition result in the data set on Hepatitis C virus [18] was “Dose-dependent effect”.

For the origin of these results see ChEMBL document CHEMBL4138248, “Discovery of naphtho[1,2-d]oxazole derivatives as potential anti-HCV agents through inducing heme oxygenase-1 expression” (Eur J Med Chem, 2018).
